# ABCG2 block: blocks JC-1 efflux by human ABCG2 transporter; inhibition, % at 6.6 µM; Q9UNQ0; IgMXP3 cells, flow cytometry; 190,000 compounds, 0.1% hits;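 active = inhibition above 80%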;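 note: 0% = DMSO and 100% = nicardipine control wells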
#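 Measure – % inhibition of efflux relative to nicardipine and DMSO · Test system – ABCG2 IgMXP3 and barcoded ABCB1 CCRF-Adr cell mix · Control set – nicardipine as high control, DMSO as low control · Compound – one concentration, 6.6 µM final · Signal – flow cytometry of retained JC-1 fluorescence · Timing – 10 min exposure at 25 °C with rotation, no wash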
# MEKK2mut PB1 HTS: signal of MEK5 binding to mutant human MEKK2 PB1 domain; 290,000 compounds, 0.35% hits; bead flow cytometry, Alexa488-MEK5 binding to MEKK2 mutant; AID 1530; percent response, % at 10 µM; in the data active = percent response above about 24%, passing the limit was not always enough
# WT yeast gro inh: growth inhibition of WT yeast, mitochondrial fusion screen | mitochondrial fusion phenotypic screen, WT strain | inhibition, % at 10 µM | 190,000 compounds, 2.1% hits | AID 1362; in the data active = inhibition above about 58%; tested in S. cerevisiae
# ABCB1 inh: human ABCB1 inhibition, ABCG2 as counter-screen | 190,000 compounds, 0.067% hits | AID 1326 | P08183 | inhibition, % at 6.6 µM | CCRF-Adr cells, JC-1 efflux, flow cytometry; in the data active = inhibition above about 40%;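 note: 0% = vehicle and 100% = reference inhibitor; higher value means more JC-1 retained so stronger ABCB1 efflux block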
# MEKK3 PB1 HTS: modulators (inhibitors or enhancers) of MEK5 binding to human MEKK3 PB1 domain; Q99759; bead-based flow cytometry, Alexa488-MEK5 binding to MEKK3; actives lie on both sides; 0 = blocked by unlabeled MEK5, 100 = vehicle; binding response (% of control), % at 10 µM; 290,000 compounds, 1.4% hits;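 active = binding response more than 3 SD above or below the average of its plate-row segment, actives on both sides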;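 note: Alexa488 bead fluorescence after subtracting the streptavidin-only scavenger bead signal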
# Target sequence (Q99759 whole entry, looked up, the tested form may be a part): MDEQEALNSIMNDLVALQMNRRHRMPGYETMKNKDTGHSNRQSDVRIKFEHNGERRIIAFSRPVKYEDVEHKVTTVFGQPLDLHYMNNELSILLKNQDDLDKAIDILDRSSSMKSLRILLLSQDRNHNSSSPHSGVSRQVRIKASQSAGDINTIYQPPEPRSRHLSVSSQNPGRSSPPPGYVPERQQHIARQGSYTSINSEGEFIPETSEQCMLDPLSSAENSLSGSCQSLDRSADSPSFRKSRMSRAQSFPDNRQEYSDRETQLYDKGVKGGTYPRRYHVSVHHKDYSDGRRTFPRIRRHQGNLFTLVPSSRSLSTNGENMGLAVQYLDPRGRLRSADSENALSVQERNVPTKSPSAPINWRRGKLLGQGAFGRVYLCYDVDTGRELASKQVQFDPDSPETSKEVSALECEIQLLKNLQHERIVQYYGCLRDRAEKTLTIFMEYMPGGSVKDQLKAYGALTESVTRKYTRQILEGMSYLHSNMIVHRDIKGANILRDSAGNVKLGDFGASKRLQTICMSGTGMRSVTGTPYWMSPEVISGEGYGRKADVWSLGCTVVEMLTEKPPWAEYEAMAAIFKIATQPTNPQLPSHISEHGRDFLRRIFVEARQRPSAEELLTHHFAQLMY
# MEKK2 WT-MEK5: raises or lowers MEK5 binding to wildtype human MEKK2 PB1 domain. bead flow cytometry, Alexa488-MEK5 binding to MEKK2 WT; actives lie on both sides. binding response (% of control), % at 10 µM. 290,000 compounds, 1.1% hits. AID 1531; in the data active = binding response below about 67% or above about 130%
# MEKK2wt confirm: raises or lowers MEK5 binding to wildtype human MEKK2, retest | shares compounds with MEKK3 PB1 HTS | bead flow cytometry, Alexa488-MEK5 binding to MEKK2 WT; actives lie on both sides | binding response (% of control), % at 10 µM | 5,900 compounds, 2.4% hits; in the data active = binding response below about 16% or above about 210%; inactive = in between
# MEKK2mut confirm: signal of MEK5 binding to mutant human MEKK2, retest | 5,900 compounds, 2% hits | percent response, % at 10 µM | bead flow cytometry, Alexa488-MEK5 binding to MEKK2 mutant | shares compounds with MEKK3 PB1 HTS | AID 1893; in the data active = percent response mostly above about 71%, no sharp cut-off; inactive = mostly below about 38%;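 note: higher means compound restores mutant binding toward wildtype level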
# MEKK3 confirm: MEKK3-MEK5 PB1 inhibition, single concentration confirmation. shares compounds with MEKK3 PB1 HTS. bead flow cytometry, Alexa488-MEK5 binding to MEKK3; hits give low values. binding response (% of control), % at 10 µM. 5,900 compounds, 1.8% hits. AID 1894;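 active = binding response below 72% of control, or above a set upper limit, though filed actives all read lower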;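 note: 100% = DMSO only wells and 0% = binding blocked by excess unlabeled MEK5; lower values mean stronger disruption of MEK5 binding to MEKK3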
# * marks the source's active call; other numbers are inactive results; x = not tested or not shown; [ ] = dose if it differs, or a comment. In the library only some 3.5% were active in any assay of this set; here they are far more common.
SMILES,ABCG2 block,MEKK2mut PB1 HTS,WT yeast gro inh,ABCB1 inh,MEKK3 PB1 HTS,MEKK2 WT-MEK5,MEKK2wt confirm,MEKK2mut confirm,MEKK3 confirm
O=C(NC1CCCCC1)N1CCN(c2ncccn2)CC1,2,3,-11,0,99,101,x,x,x
Cc1cc(N/N=C/c2ccccc2Cl)nc(NCc2ccccc2)n1,9,37,75,1,103,146*,172,56,108
COc1cc(/C=C2\SC(=O)N(Cc3ccc(Cl)cc3)C2=O)cc([N+](=O)[O-])c1O,-4,-5,56,-1,105,92,x,x,x
Cn1cccc1/C=C(\C#N)C(N)=S,x,-3,x,x,97,98,x,x,x
O=S(=O)(NCc1ccccc1)c1ccc(S(=O)(=O)N(Cc2ccccn2)Cc2ccco2)cc1,0,3,12,0,103,102,x,x,x
CN(C)CC(CCC(CN(C)C)C(O)(c1ccccc1)c1ccccc1)C(O)(c1ccccc1)c1ccccc1 (stereo not drawn),x,21,x,x,108,149*,161,45,117
COc1ccc2ccccc2c1/C=N/NC(=S)Nc1cc(S(=O)(=O)N2CCOCC2)ccc1N1CCOCC1,-1,1,-1,0,133*,104,93,-2,100
Cc1c2cnn(CC(=O)NCCCN3CCCCC3)c(=O)c2c(C)n1Cc1ccccc1,x,22,x,x,101,137*,128,20,98
Clc1ccc(-c2csc(N/N=C/c3ccc4c(c3)OCO4)n2)cc1,-7,1,28,-1,136*,107,100,-4,102
COc1ccc(/C=C(\C#N)c2nc3ccccc3[nH]2)cc1O,x,-3,x,x,98,98,x,x,x
Nc1ccc(C23CC4CC(CC(C4)C2)C3)cc1,-3,-16,11,-1,41*[inhibitor],53,96,-3,100
Cc1nc(N/N=C/c2ccc(Br)cc2)cc(N2CCOCC2)n1,x,7,x,x,107,109,x,x,x
NC(=O)c1ccc2c(=O)c(O)c(-c3cc(Cl)c(N)c(Cl)c3)[nH]c2c1,x,-3,x,x,95,80,x,x,x
CCc1cc(=O)oc2cc(C)cc(OCC(C)=O)c12,x,7,x,x,102,101,x,x,x
CCOc1ccc(NC(=O)c2cc3cc4ccc(C)cc4nc3o2)cc1,-1,4,-3,-1,103,94,x,x,x
COc1cc(/C=C/C(=O)CC(=O)/C=C/c2ccc(O)c(OC)c2)ccc1O,17,40*,0,11,75,14*,88,-6,88
CCOc1cc(CNCCCN2CCOCC2)ccc1OCC(=O)Nc1cccc2ccccc12,13,18,-8,0,106,141*,115,-1,99
CCCCN(C)CCNC(=S)Nc1ccc2nc(N3CCN(CC)CC3)cc(C)c2c1,x,17,x,x,109,134*,121,14,106
Cc1oc2cc3oc(=O)c(CCC(=O)N[C@H](C(=O)O)C(C)C)c(C)c3cc2c1C,x,3,x,x,111,105,x,x,x
Cc1cc2ccccc2n1CCNC(=O)c1ccc(S(=O)(=O)N2CCOCC2)cc1,22,-5,6,1,57*[inhibitor],x,77,-12,89
COc1cccc(NC(=S)NN2C(C)CCCC2C)c1 (stereo not drawn),-1,1,2,0,132*,107,109,-1,104
CCOc1ccc(NC(=O)CC(c2ccccc2)c2ccc(F)cc2)cc1 (stereo not drawn),21,0,-5,1,126,105,x,x,x
CCN(CCn1cccn1)C(=O)CC1C(=O)NCCN1CCc1ccccc1 (stereo not drawn),x,2,x,x,102,103,x,x,x
Cc1nn(CC(=O)NNC(=O)c2cccc(Br)c2)c(C)c1[N+](=O)[O-],x,8,x,x,107,115,x,x,x
O=c1cc(CSc2nnc(COc3ccccc3)o2)c2ccccc2[nH]1,3,7,-2,0,125*,121,100,-1,101
SMILES,ABCG2 block,MEKK2mut PB1 HTS,WT yeast gro inh,ABCB1 inh,MEKK3 PB1 HTS,MEKK2 WT-MEK5,MEKK2wt confirm,MEKK2mut confirm,MEKK3 confirm
CCOC(=O)CCC(=O)NCc1ccc2[nH]c(C)cc2c1,16,-5,1,0,82*[inhibitor],81,94,0,100
Cc1cccc(N2CCc3c2nc2ccc(Br)cc2c3N)c1,0,18,49,0,124*,96,121,22,111
O=C(Nc1c[nH]c(=O)[nH]c1=O)c1cccc([N+](=O)[O-])c1,x,3,x,x,103,101,x,x,x
CN(CCO)c1cc(N2CCC3(CC2)OCCO3)c2nonc2c1[N+](=O)[O-],17,-1,-1,1,74*[inhibitor],105,98,-2,100
CCOC(=O)CSCC(=O)N1N=C(c2cccs2)CC1c1ccc(F)cc1 (stereo not drawn),7,7,-8,1,107,109,x,x,x
CCCN1C(=O)/C(=C/c2ccc(C)s2)SC1=Nc1ccc(OC)cc1,6,-3,-3,1,102,100,x,x,x
CC(C)C(NS(=O)(=O)c1ccc2c(c1)oc(=O)n2C)C(=O)N1CCN(Cc2ccccc2)CC1 (stereo not drawn),1,2,0,1,111,109,x,x,x
COc1ccc(CNCCC(c2ccccc2)c2ccc(OC(C)C)cc2)cc1OC (stereo not drawn),x,22,x,x,106,151*,147,34,110
NC(=O)CSc1nc2cc([N+](=O)[O-])ccc2n1-c1cccc(C(F)(F)F)c1,3,1,-6,1,133*,109,106,4,106
Cc1ccc(C(=O)COC(=O)c2c(C)cc(=O)oc2C)cc1[N+](=O)[O-],6,1,1,1,160*,106,105,8,102
Cc1cccc(-n2c(SCC(=O)N3CC(=O)Nc4ccccc43)nc3ccccc3c2=O)c1,1,0,-47,1,121,110,x,x,x
Cc1csc(-c2cnn(-c3ccccc3)c2NC(=O)c2cccc(C(F)(F)F)c2)n1,2,7,-1,1,131*,119,109,8,102
CCOC(=O)c1cnc(SC2CCc3ccccc3C2=O)nc1N (stereo not drawn),1,-1,5,0,96,87,x,x,x
CC(=O)c1ccc(S(=O)(=O)N(CCCO)Cc2cc3cc(C)ccc3[nH]c2=O)cc1,x,6,x,x,105,108,x,x,x
